PLCg1 inh – PLC-gamma1 enzyme inhibitors, primary screen, biochemical, fluorescence, purified enzyme; fluorogenic substrate; 1-phosphatidylinositol 4,5-bisphosphate phosphodiesterase gamma-1 (Homo sapiens), P19174; actives 0.84% (n = 370,000); AID 720700, 2013; inhibition, % at 12.2 µM; in the data active = inhibition above about 9.5%
Target sequence (P19174 whole entry, looked up): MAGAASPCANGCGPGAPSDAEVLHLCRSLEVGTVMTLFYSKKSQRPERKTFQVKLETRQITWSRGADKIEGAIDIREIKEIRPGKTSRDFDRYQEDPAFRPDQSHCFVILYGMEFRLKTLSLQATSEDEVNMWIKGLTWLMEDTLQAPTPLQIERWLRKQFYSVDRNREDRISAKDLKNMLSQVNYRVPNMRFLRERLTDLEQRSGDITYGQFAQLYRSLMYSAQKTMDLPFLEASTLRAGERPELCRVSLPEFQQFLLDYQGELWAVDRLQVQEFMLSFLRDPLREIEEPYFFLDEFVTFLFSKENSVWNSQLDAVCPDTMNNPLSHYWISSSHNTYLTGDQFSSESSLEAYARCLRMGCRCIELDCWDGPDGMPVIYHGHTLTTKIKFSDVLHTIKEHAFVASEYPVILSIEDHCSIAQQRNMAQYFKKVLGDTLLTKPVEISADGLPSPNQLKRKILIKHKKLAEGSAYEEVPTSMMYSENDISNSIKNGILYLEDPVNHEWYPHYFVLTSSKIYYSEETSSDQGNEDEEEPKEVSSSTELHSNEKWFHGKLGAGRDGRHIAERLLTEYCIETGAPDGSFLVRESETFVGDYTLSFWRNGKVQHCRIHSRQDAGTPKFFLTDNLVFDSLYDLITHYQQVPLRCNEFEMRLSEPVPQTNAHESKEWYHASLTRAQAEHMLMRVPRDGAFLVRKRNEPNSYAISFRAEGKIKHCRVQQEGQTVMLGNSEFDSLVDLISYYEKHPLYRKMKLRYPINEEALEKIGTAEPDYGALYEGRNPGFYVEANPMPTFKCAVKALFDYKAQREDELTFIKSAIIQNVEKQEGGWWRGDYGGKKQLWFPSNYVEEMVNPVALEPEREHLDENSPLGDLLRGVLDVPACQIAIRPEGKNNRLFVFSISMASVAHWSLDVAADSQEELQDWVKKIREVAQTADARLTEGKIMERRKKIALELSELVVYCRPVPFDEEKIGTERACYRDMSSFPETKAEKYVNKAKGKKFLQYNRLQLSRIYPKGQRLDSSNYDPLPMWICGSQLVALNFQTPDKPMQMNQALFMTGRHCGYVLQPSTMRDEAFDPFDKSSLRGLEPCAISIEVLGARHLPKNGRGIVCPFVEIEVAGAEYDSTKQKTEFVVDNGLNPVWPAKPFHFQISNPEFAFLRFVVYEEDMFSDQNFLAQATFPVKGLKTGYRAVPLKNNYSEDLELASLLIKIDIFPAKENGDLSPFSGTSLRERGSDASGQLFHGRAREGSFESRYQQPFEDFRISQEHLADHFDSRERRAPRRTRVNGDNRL
PLCb3 inh – human PLC-beta3 inhibitors, primary screen, biochemical, fluorescence. Purified PLC-beta3, fluorogenic substrate. inhibition, % at 12.2 µM. actives 0.18% (n = 370,000); in the data active = inhibition above about 11%
UCH37 DUB inh – inhibitors of human UCH37 deubiquitinase, primary screen, biochemical, Ub-AMC cleavage, fluorescence. AID 588478, 2011. Ubiquitin carboxyl-terminal hydrolase isozyme L5 (Homo sapiens), Q9Y5K5. actives 0.33% (n = 330,000). purified proteasome/UCH37. inhibition, % (no concentration beside the values);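 active = mean inhibition over replicate wells above about 20%, limit read from the data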
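Reagent: Ub-AMC substrate; assay system: Proteasome-associated human UCH37 deubiquitinase; controls: no-proteasome and no-compound wells; read-out: % inhibition of Ub-AMC cleavage fluorescence; timing: 30 min preincubation with enzyme, 25 min cleavage at room temperature; signal: AMC fluorescence from Ub-AMC cleavage, excitation 355 nm, emission 460 nm; buffer or medium: Tris-HCl pH 7.4 plus ovalbumin, ATP-MgCl2, DTT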
Rpn11 inh – Rpn11 (PSMD14) deubiquitinase inhibitors, primary screen, biochemical, fluorescence polarization, uHTS; inhibition, % at 20 µM; human 26S proteasome, Ub4-pepOG fluorescence polarization; 20S core pre-blocked with epoxomicin; 26S proteasome non-ATPase regulatory subunit 14 (Homo sapiens), O00487; actives 0.59% (n = 360,000);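 active = inhibition at 20 µM, scaled to each plate's controls, above about 33%, limit read from the data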
Rpn11 inh conf – Rpn11 (PSMD14) deubiquitinase inhibitors, confirmation, biochemical, fluorescence polarization, single concentration; AID 602318, 2012; shares compounds with Rpn11 inh; inhibition, % at 20 µM; actives 29% (n = 1,900); purified human 26S proteasome, Ub4-pepOG fluorescence polarization; proteasome pretreated with epoxomicin
MMP-2 counter – MMP-2 enzyme inhibition, confirmation, counter-screen for RPN11 inhibitor project, biochemical, fluorescence, single concentration; shares compounds with Rpn11 inh; recombinant MMP-2, FRET peptide cleavage fluorescence; inhibition, % at 20 µM; actives 4% (n = 1,900); AID 602330, 2012;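 note: human MMP-2 activated beforehand with APMA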
Thrombin inh – bovine thrombin protease inhibition, confirmation, counter-screen for Rpn11 inhibitor project, biochemical, fluorescence polarization, single concentration; AID 602333, 2012; bovine thrombin cleavage of Ub4-pepOG; actives 13% (n = 1,900); inhibition, % at 20 µM; shares compounds with Rpn11 inh;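 active = mean inhibition at least 40% at 20 µM, or signal 3 deviations below plate average, so some actives read negative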
Of the large screens only hits and unclear results are named; the others gave an inactive call (follow-up assays come after a bar, where shown). Hits are enriched below; roughly 1.7% of the tested compounds scored in any of these assays. Cut-off read from the data, not from the text of the source, unless noted: active = inhibition above about 40%; inactive = the rest.

COc1ccc(C=NNC(=O)c2ccncc2)cc1CSc1nc2ccccc2s1	none (no result: PLCg1 inh, PLCb3 inh, Rpn11 inh)
CCOC(=O)c1c(NC(=O)CSc2nc3cccnc3n2C)sc(C(C)=O)c1C	Rpn11 inh 35 (no result: PLCg1 inh, PLCb3 inh) | Rpn11 inh conf inactive | MMP-2 counter inactive | Thrombin inh inactive
O=C(NN=Cc1cccnc1)c1ccccc1[N+](=O)[O-]	none (no result: PLCg1 inh, PLCb3 inh, Rpn11 inh)
O=NN(CC(=O)NN=CC=Cc1ccccc1)CC(=O)NN=CC=Cc1ccccc1	Rpn11 inh 72 (no result: UCH37 DUB inh) | Rpn11 inh conf inactive | MMP-2 counter inactive | Thrombin inh inactive
O=C(CSc1nnc2c(n1)[nH]c1ccc(F)cc12)OCc1ccccc1	Rpn11 inh 89 | Rpn11 inh conf inactive | MMP-2 counter inactive | Thrombin inh inactive
CC1=C(C)CC(C(=O)Nc2nccs2)C(C(=O)O)C1 (stereo not drawn)	none
CCOC(=O)CSc1nc2sc3c(c2c(=O)[nH]1)CCCC3	none
Cc1cccc(-n2c(C)cc(/C=C3/C(=N)N4C(c5ccccc5)=CSC4=NC3=O)c2C)c1	Rpn11 inh 57 | Rpn11 inh conf inactive | MMP-2 counter inactive | Thrombin inh inactive
Cc1ccccc1CN1C(=O)C(C)Sc2ccc(-c3ccco3)cc21 (stereo not drawn)	Rpn11 inh 60 (no result: UCH37 DUB inh) | Rpn11 inh conf 46 | MMP-2 counter inactive | Thrombin inh inactive
O=C(NC(=S)Nc1cccc(NC(=S)NC(=O)c2ccccc2)c1)c1ccccc1	Rpn11 inh 40 | Rpn11 inh conf inactive | MMP-2 counter 49 | Thrombin inh inactive
COc1cc(C=NNC(=O)COc2ccc(Cl)cc2)ccc1OS(=O)(=O)c1ccc(C)cc1	none (no result: PLCg1 inh, PLCb3 inh, Rpn11 inh)
CN1CCC(N(C)C(=O)c2sc3cc(F)ccc3c2Cl)CC1	Rpn11 inh 109 | Rpn11 inh conf inactive | MMP-2 counter inactive | Thrombin inh inactive
COc1cc(C)c2c(c1C=O)Oc1c(c(C)c(O)c3c1C(O)OC3=O)OC2=O (stereo not drawn)	Rpn11 inh 41 | Rpn11 inh conf inactive | MMP-2 counter inactive | Thrombin inh inactive
COc1cc(/C=N/OCC(=O)Nc2cc(C)cc(C)c2)ccc1OCc1ccc(Cl)cc1	Rpn11 inh 42 (no result: UCH37 DUB inh) | Rpn11 inh conf inactive | MMP-2 counter inactive | Thrombin inh inactive
CCN(CC)c1ccc(C=Nn2c(C)cc(C)cc2=O)cc1	none (no result: PLCg1 inh, PLCb3 inh, Rpn11 inh)
COCCCn1c(=C(C#N)C(=O)Nc2ccc(C(=O)O)cc2)sc(=Cc2cccc(OC)c2OC)c1=O	none (no result: PLCg1 inh, PLCb3 inh, Rpn11 inh)
CC(SCc1nc2sc3c(c2c(=O)[nH]1)CCCC3)C(=O)Nc1ccccn1 (stereo not drawn)	Rpn11 inh 45 | Rpn11 inh conf inactive | MMP-2 counter inactive | Thrombin inh inactive
CC(=NOC(=O)Nc1ccc(Cl)cc1)c1ncc(C(F)(F)F)cc1N1CCOCC1	none (no result: PLCg1 inh, PLCb3 inh, Rpn11 inh)
O=c1[nH]c(CSc2ncnc3sccc23)nc2cc(C(F)(F)F)ccc12	Rpn11 inh 49 | Rpn11 inh conf 46 | MMP-2 counter inactive | Thrombin inh inactive
COC(OC)C(C)NC(=O)NC(=O)c1ccccc1Cl (stereo not drawn)	none
COc1ccccc1C(=O)NN=C(C)CC(=O)Nc1ccc(Nc2ccccc2)cc1	none (no result: PLCg1 inh, PLCb3 inh, Rpn11 inh)
NS(=O)(=O)c1ccc(CCNC(=O)CCc2nc3sc4c(c3c(=O)[nH]2)CCCC4)cc1	Rpn11 inh 41 | Rpn11 inh conf inactive | MMP-2 counter inactive | Thrombin inh inactive
O=C(N/N=C/c1c(O)ccc2ccccc12)c1cccnc1	none (not shown: UCH37 DUB inh, Rpn11 inh)
COc1ccc(-n2c(=O)/c(=C\c3cccs3)s/c2=C(/C#N)C(=O)NCCN2CCOCC2)cc1	Rpn11 inh 105 (no result: UCH37 DUB inh) | Rpn11 inh conf inactive | MMP-2 counter inactive | Thrombin inh 44
Cc1cc(C)c2nc(N=C(N)NC(=O)Nc3ccccc3)nc(C)c2c1	none (no result: PLCg1 inh, PLCb3 inh, Rpn11 inh)
Cc1[nH]c2ccccc2c1/C=C/C(=O)c1ccncc1	Rpn11 inh 47 | Rpn11 inh conf 42 | MMP-2 counter inactive | Thrombin inh inactive

Screens (PubChem BioAssay)
